In ChEMBL document CHEMBL1124106, “Synthesis of diethylenetriaminepentaacetic acid conjugated inulin and utility for cellular uptake of liposomes” (J Med Chem, 1988):
Where “and” joins values, the source holds several entries; their conditions need not be identical. Equal values may be shown once.

Tests used:
Mus musculus [1] = experiment: Biodistribution of compound in mice carcass after 1 hr of intravenous injection; type: ADME, organism-based; settings: in vivo
Procedure, shortened: (§1)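 BALB/c mice (about 25 g), n = 4. Free ¹¹¹In- or ⁶⁷Ga-labeled compound (50–100 μL, about 100 000 cpm) was injected into a tail vein. Mice were held in separate cages and killed by cervical dislocation, with blood and cumulative excreta collected. Tissues were rinsed, blotted, weighed and γ-counted, with blood background subtracted (blood volume 8.0%). Values are % injected dose ± SD.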

Mus musculus [2] = experiment: Biodistribution in mice spleen, after 1 hr of intravenous aadministration of 1-2 ug of compound (entrapped in bovine brain sphingomyelin/ cholesterol multilamellar vehicles); type: ADME, organism-based; settings: in vivo
Procedure, shortened: (§2)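 BALB/c mice (about 25 g), 3–5 per group, given 50–100 μL tail-vein injection of 111In-labeled conjugate entrapped in SM/CH (2:1 mol/mol) multilamellar vesicles, approx. 100 000 cpm; dose 1–2 μg phospholipid/g body weight. Killed by cervical dislocation at set times; blood, cumulative excretion and rinsed, blotted, weighed tissues γ-counted, blood background subtracted. Result is % injected dose ± SD.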

Mus musculus [3] = experiment: Biodistribution in mice spleen, after 12 hr of intravenous administration of 1-2 ug of compound (entrapped in bovine brain sphingomyelin/ cholesterol multilamellar vehicles); type: ADME, organism-based; settings: in vivo; procedure, shortened: as §2
Mus musculus [4] = experiment: Biodistribution in mice heart, after 12 hr of intravenous administration of compound (entrapped in bovine brain sphingomyelin/ cholesterol multilamellar vehicles); type: ADME, organism-based; settings: in vivo; procedure, shortened: as §2
Mus musculus [5] = experiment: Biodistribution in mice lung, after 24 hr of intravenous administration of 1-2 ug of compound (entrapped in bovine brain sphingomyelin/ cholesterol multilamellar vehicles); type: ADME, organism-based; settings: in vivo; procedure, shortened: as §2
Mus musculus [6] = experiment: Biodistribution in mice kidneys, after 48 hr of intravenous administration of 1-2 ug of compound (entrapped in bovine brain sphingomyelin/ cholesterol multilamellar vehicles); type: ADME, organism-based, Kidney; settings: in vivo; procedure, shortened: as §2
Mus musculus [7] = experiment: Biodistribution in mice carcass, after 24 hr of intravenous administration of 1-2 ug ofcompound (entrapped in bovine brain sphingomyelin/ cholesterol multilamellar vehicles); type: ADME, organism-based; settings: in vivo; procedure, shortened: as §2
Mus musculus [8] = experiment: Biodistribution in mice heart, after 48 hr of intravenous administration of 1-2 ug of compound (entrapped in bovine brain sphingomyelin/ cholesterol multilamellar vehicles); type: ADME, organism-based; settings: in vivo; procedure, shortened: as §2
Mus musculus [9] = experiment: Biodistribution in mice lung, after 1 hr of intravenous administration of 1-2 ug of compound (entrapped in bovine brain sphingomyelin/ cholesterol multilamellar vehicles); type: ADME, organism-based; settings: in vivo; procedure, shortened: as §2
Mus musculus [10] = experiment: Biodistribution in mice brain, after 12 hr of intravenous administration of 1-2 ug of compound (entrapped in bovine brain sphingomyelin/ cholesterol multilamellar vehicles); type: ADME, organism-based; settings: in vivo; procedure, shortened: as §2
Mus musculus [11] = experiment: Biodistribution in mice leg muscle, after 24 hr of intravenous administration of 1-2 ug of compound (entrapped in bovine brain sphingomyelin/ cholesterol multilamellar vehicles); type: ADME, organism-based, Muscle tissue; settings: in vivo; procedure, shortened: as §2
Mus musculus [12] = experiment: (§3) Biodistribution of compound in mice excretion after 21 hr of intravenous injection; type: ADME, organism-based; settings: in vivo, 21 h; procedure, shortened: as §1
[13] = as §3; type: ADME, organism-based; settings: mouse, excretion (excreta, not specified further), read-out: ID; procedure, shortened: as §1
Mus musculus [14] = experiment: Biodistribution of compound in mice leg muscle after 0.17 hr of intravenous injection; type: ADME, organism-based, Muscle tissue; settings: in vivo; procedure, shortened: as §1
Mus musculus [15] = experiment: Biodistribution in mice carcass, after 12 hr of intravenous administration of 1-2 ug of compound (entrapped in bovine brain sphingomyelin/ cholesterol multilamellar vehicles); type: ADME, organism-based; settings: in vivo; procedure, shortened: as §2
Mus musculus [16] = experiment: Biodistribution in mice brain, after 48 hr of intravenous administrating 1-2 ug of compound (entrapped in bovine brain sphingomyelin/ cholesterol multilamellar vehicles); type: ADME, organism-based; settings: in vivo; procedure, shortened: as §2
Mus musculus [17] = experiment: Biodistribution in mice stomach, after 1 hr of intravenous administration of 1-2 ug of compound (entrapped in bovine brain sphingomyelin/ cholesterol multilamellar vehicles); type: ADME, organism-based; settings: in vivo; procedure, shortened: as §2
Mus musculus [18] = experiment: Biodistribution in mice carcass, after 1 hr of intravenous administration of 1-2 ug ofcompound (entrapped in bovine brain sphingomyelin/ cholesterol multilamellar vehicles); type: ADME, organism-based; settings: in vivo; procedure, shortened: as §2
Mus musculus [19] = experiment: Biodistribution of compound in mice tail after 0.17 hr of intravenous injection; type: ADME, organism-based; settings: in vivo; procedure, shortened: as §1
Mus musculus [20] = experiment: Biodistribution in mice intestine, after 24 hr of intravenous administration of 1-2 ug of compound (entrapped in bovine brain sphingomyelin/ cholesterol multilamellar vehicles); type: ADME, organism-based; settings: in vivo; procedure, shortened: as §2
Mus musculus [21] = experiment: Biodistribution in mice lung, after 48 hr of intravenous administration of 1-2 ug of compound (entrapped in bovine brain sphingomyelin/ cholesterol multilamellar vehicles); type: ADME, organism-based; settings: in vivo; procedure, shortened: as §2
Mus musculus [22] = experiment: (§4) Biodistribution of compound in mice excretion after 0.17 hr of intravenous injection; type: ADME, organism-based; settings: in vivo, 0.17 h; procedure, shortened: as §1
[23] = as §4; type: ADME, organism-based; settings: mouse, excretion (excreta, not specified further), read-out: ID; procedure, shortened: as §1
Mus musculus [24] = experiment: Biodistribution in mice lung, after 12 hr of intravenous administration of 1-2 ug ofcompound (entrapped in bovine brain sphingomyelin/ cholesterol multilamellar vehicles); type: ADME, organism-based; settings: in vivo; procedure, shortened: as §2
Mus musculus [25] = experiment: Biodistribution in mice liver, after 1 hr of intravenous administration of 1-2 ug of compound (entrapped in bovine brain sphingomyelin/ cholesterol multilamellar vehicles); type: ADME, organism-based; settings: in vivo; procedure, shortened: as §2
Mus musculus [26] = experiment: Biodistribution in mice fat, after 1 hr of intravenous administration of 1-2 ug ofcompound (entrapped in bovine brain sphingomyelin/ cholesterol multilamellar vehicles); type: ADME, organism-based; settings: in vivo; procedure, shortened: as §2
[27] = Biodistribution in mice excretion, after 48 hr of intravenous administration of 1-2 ug of compound (entrapped in bovine brain sphingomyelin/ cholesterol multilamellar vehicles) at; type: ADME, organism-based; settings: mouse, excretion (excreta, not specified further), read-out: ID; procedure, shortened: as §2
Mus musculus [28] = experiment: Biodistribution in mice intestine, after 12 hr of intravenous administration of 1-2 ug of compound (entrapped in bovine brain sphingomyelin/ cholesterol multilamellar vehicles); type: ADME, organism-based; settings: in vivo; procedure, shortened: as §2
Mus musculus [29] = experiment: Biodistribution in mice heart, after 1 hr of intravenous administration of 1-2 ug of compound (entrapped in bovine brain sphingomyelin/ cholesterol multilamellar vehicles); type: ADME, organism-based; settings: in vivo; procedure, shortened: as §2
Mus musculus [30] = experiment: Biodistribution of compound in mice liver after 1 hr of intravenous injection; type: ADME, organism-based; settings: in vivo; procedure, shortened: as §1
Mus musculus [31] = experiment: Biodistribution in mice blood, after 48 hr of intravenous administration of 1-2 ug of compound (entrapped in bovine brain sphingomyelin/ cholesterol multilamellar vehicles); type: ADME, organism-based; settings: in vivo; procedure, shortened: as §2
Mus musculus [32] = experiment: Biodistribution of compound in mice skin after 0.17 hr of intravenous injection; type: ADME, organism-based, Zone of skin; settings: in vivo; procedure, shortened: as §1
Mus musculus [33] = experiment: Biodistribution of compound in mice liver after 21 hr of intravenous injection; type: ADME, organism-based; settings: in vivo; procedure, shortened: as §1
Mus musculus [34] = experiment: Biodistribution of compound in mice skin after 1 hr of intravenous injection; type: ADME, organism-based, Zone of skin; settings: in vivo; procedure, shortened: as §1
Mus musculus [35] = experiment: Biodistribution in mice fat, after 48 hr of intravenous administration of 1-2 ug of compound (entrapped in bovine brain sphingomyelin/ cholesterol multilamellar vehicles); type: ADME, organism-based; settings: in vivo; procedure, shortened: as §2
Mus musculus [36] = experiment: Biodistribution in mice stomach, after 24 hr of intravenous administration of 1-2 ug of ofcompound (entrapped in bovine brain sphingomyelin/ cholesterol multilamellar vehicles); type: ADME, organism-based; settings: in vivo
Procedure, shortened: (§5)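 BALB/c mice (about 25 g), groups of 2–5. Compound ¹¹¹In-loaded into SM/CH (2:1, mol/mol) multilamellar vesicles, given as a single tail-vein injection. Lipid dose was 1–2 μg phospholipid/g body weight, in 50–100 μL carrying about 100 000 cpm. Mice were killed by cervical dislocation. Organs were rinsed, blotted, weighed and γ-counted, with blood background subtracted. Values are % injected dose ± SD.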

Mus musculus [37] = experiment: Biodistribution of compound in mice tail after 21 hr of intravenous injection; type: ADME, organism-based; settings: in vivo; procedure, shortened: as §1
Mus musculus [38] = experiment: Biodistribution in mice tail, after 24 hr of intravenous administration of 1-2 ug of compound (entrapped in bovine brain sphingomyelin/ cholesterol multilamellar vehicles); type: ADME, organism-based; settings: in vivo; procedure, shortened: as §5
Mus musculus [39] = experiment: Biodistribution of compound in mice kidneys after 1 hr of intravenous injection; type: ADME, organism-based, Kidney; settings: in vivo; procedure, shortened: as §1

SMILES: NCCNC(=O)CN(CCN(CCN(CC(=O)O)CC(=O)O)CC(=O)O)CC(=O)O
- ID (Mus musculus [1]): 4.1% and 9.1%
- ID (Mus musculus [2]): 3.9%
- ID (Mus musculus [3]): 4%
- ID (Mus musculus [4]): 0%
- ID (Mus musculus [5]): 0.4%
- ID (Mus musculus [6]): 0.4%
- ID (Mus musculus [7]): 2.1%
- ID (Mus musculus [8]): 0%
- ID (Mus musculus [9]): 0.4%
- ID (Mus musculus [10]): 0%
- ID (Mus musculus [11]): 0.2%
- ID (Mus musculus [12]): 69.5%
- dose excreted at 21 h [13]: 77.1%
- ID (Mus musculus [14]): 3.2% and 3.1%
- ID (Mus musculus [15]): 2%
- ID (Mus musculus [16]): 0.2%
- ID (Mus musculus [17]): 0.8%
- ID (Mus musculus [18]): 4%
- ID (Mus musculus [19]): 3.8% and 3.7%
- ID (Mus musculus [20]): 0.8%
- ID (Mus musculus [21]): 0.2%
- ID (Mus musculus [22]): 3.2%
- dose excreted at 0.17 h [23]: 3.6%
- ID (Mus musculus [24]): 0.1%
- ID (Mus musculus [25]): 55.1%
- ID (Mus musculus [26]): 0.3%
- dose excreted at 48 h [27]: 0%
- ID (Mus musculus [28]): 1%
- ID (Mus musculus [29]): 0%
- ID (Mus musculus [30]): 0.3% and 1.4%
- ID (Mus musculus [31]): 0.4%
- ID (Mus musculus [32]): 15.6% and 15.1%
- ID (Mus musculus [33]): 0.4% and 2.1%
- ID (Mus musculus [34]): 5.8% and 7.7%
- ID (Mus musculus [35]): 0.1%
- ID (Mus musculus [36]): 0.1%
- ID (Mus musculus [37]): 2.1% and 2.3%
- ID (Mus musculus [38]): 0.9%
- ID (Mus musculus [39]): 1.9% and 1.7%
